Assay results as given in ChEMBL document CHEMBL3992493, “New approach of delivering cytotoxic drugs towards CAIX expressing cells: A concept of dual-target drugs” (Eur J Med Chem, 2017).
Calls of active or inactive are those of the source. The rule behind the calls is not given here.

Legend:
[1] = target: Carbonic anhydrase 1 (Homo sapiens, UniProt P00915); assay: Binding affinity to recombinant human carbonic anhydrase 1 after 15 mins by stopped-flow CO2 hydration assay
[2] = target: Carbonic anhydrase 2 (Homo sapiens, UniProt P00918); assay: Binding affinity to recombinant human carbonic anhydrase 2 after 15 mins by stopped-flow CO2 hydration assay
[3] = target: Carbonic anhydrase 9 (Homo sapiens, UniProt Q16790); assay: Binding affinity to recombinant human carbonic anhydrase 9 after 15 mins by stopped-flow CO2 hydration assay
[4] = target: Carbonic anhydrase 12 (Homo sapiens, UniProt O43570); assay: Binding affinity to recombinant human carbonic anhydrase 12 after 15 mins by stopped-flow CO2 hydration assay
[5] = system: MDCK; assay: Cytotoxicity against carbonic anhydrase 9 knockdown MDCK cells assessed as reduction in cell viability preincubated for 2 hrs followed by 72 hrs incubation under normoxic condition by Alamar blue assay; type: cell-based; details: Canis lupus familiaris
[6] = system: MDCK; assay: Cytotoxicity against MDCK cells expressing carbonic anhydrase 9 assessed as reduction in cell viability preincubated for 2 hrs followed by 72 hrs incubation under normoxic condition by Alamar blue assay; type: functional, cell-based; details: Canis lupus familiaris
Summary of the method: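 CAIX-overexpressing or scrambled-vector MDCK cells in DMEM/10% FBS, attached overnight, held 24 h at 21% O2/5% CO2. Drug added (0.5% DMSO vehicle) for 2 h, washed off, then 72 h further normoxic growth. Viability measured by 2 h alamarBlue conversion under normoxia.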

[7] = system: MDCK; assay: Cytotoxicity against carbonic anhydrase 9 knockdown MDCK cells assessed as reduction in cell viability after 2 hrs under hypoxic condition by Alamar blue assay; type: cell-based; details: Canis lupus familiaris
Summary of the method: (§1)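 MDCK cells transfected with human CAIX (CAIX+) or scrambled control vector (CAIX−), in DMEM/10% FBS, seeded and attached overnight. Medium replaced with pre-equilibrated hypoxic DMEM (0.2% O2, 5% CO2) for 24 h. Compounds in DMSO (0.5%) added for 2 h, then washed off. Cells regrown 72 h in normoxia. Viability read by alamarBlue conversion for 2 h under normoxia.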

[8] = system: MDCK; assay: Cytotoxicity against MDCK cells expressing carbonic anhydrase 9 assessed as reduction in cell viability after 2 hrs under hypoxic condition by Alamar blue assay; type: functional, cell-based; details: Canis lupus familiaris; summary of the method: as §1
[9] = system: MDCK; assay: Cytotoxicity against carbonic anhydrase 9 knockdown MDCK cells assessed as reduction in cell viability after 72 hrs under normoxic condition by Alamar blue assay; type: cell-based; details: Canis lupus familiaris
[10] = system: MDCK; assay: Cytotoxicity against MDCK cells expressing carbonic anhydrase 9 assessed as reduction in cell viability after 72 hrs under normoxic condition by Alamar blue assay; type: functional, cell-based; details: Canis lupus familiaris
[11] = system: MDCK; assay: Cytotoxicity against carbonic anhydrase 9 knockdown MDCK cells assessed as reduction in cell viability after 72 hrs under hypoxic condition by Alamar blue assay; type: cell-based; details: Canis lupus familiaris
[12] = system: MDCK; assay: Cytotoxicity against MDCK cells expressing carbonic anhydrase 9 assessed as reduction in cell viability after 72 hrs under hypoxic condition by Alamar blue assay; type: functional, cell-based; details: Canis lupus familiaris
[13] = system: MDCK; assay: Cytotoxicity against carbonic anhydrase 9 knockdown MDCK cells assessed as reduction in cell viability incubated for 24 hrs measured after 7 days under normoxic condition by methylene blue staining based clonogenic survival assay; parameters: species or system Canis lupus familiaris; details: dog
Summary of the method: (§2)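 Clonogenic assay: confluent, high-density MDCK CAIX+/CAIX− cells were exposed to drug for 24 h at 0.2% or 21% O2. Cells were then trypsinized and reseeded in triplicate at known numbers. Colonies grew 7 days and were fixed/stained with 0.4% methylene blue in 70% ethanol. Surviving fraction was normalized to 0.5% DMSO vehicle; three independent biological repeats.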

[14] = system: MDCK; assay: Cytotoxicity against MDCK cells expressing carbonic anhydrase 9 assessed as reduction in cell viability incubated for 24 hrs measured after 7 days under normoxic condition by methylene blue staining based clonogenic survival assay; type: functional; details: Canis lupus familiaris; summary of the method: as §2
[15] = system: MDCK; assay: Cytotoxicity against carbonic anhydrase 9 knockdown MDCK cells assessed as reduction in cell viability incubated for 24 hrs measured after 7 days under hypoxic condition by methylene blue staining based clonogenic survival assay; parameters: species or system Canis lupus familiaris; details: dog; summary of the method: as §2
[16] = system: MDCK; assay: Cytotoxicity against MDCK cells expressing carbonic anhydrase 9 assessed as reduction in cell viability incubated for 24 hrs measured after 7 days under hypoxic condition by methylene blue staining based clonogenic survival assay; type: functional; details: Canis lupus familiaris; summary of the method: as §2
[17] = system: HCT-116; assay: Effect on mitochondrial respiration in human HCT116 cells expressing carbonic anhydrase 9 assessed as reduction in oxygen consumption rate at 0.5 mM […]; type: functional, cell-based

Chain of Carbonic anhydrase 12 (O43570 whole entry): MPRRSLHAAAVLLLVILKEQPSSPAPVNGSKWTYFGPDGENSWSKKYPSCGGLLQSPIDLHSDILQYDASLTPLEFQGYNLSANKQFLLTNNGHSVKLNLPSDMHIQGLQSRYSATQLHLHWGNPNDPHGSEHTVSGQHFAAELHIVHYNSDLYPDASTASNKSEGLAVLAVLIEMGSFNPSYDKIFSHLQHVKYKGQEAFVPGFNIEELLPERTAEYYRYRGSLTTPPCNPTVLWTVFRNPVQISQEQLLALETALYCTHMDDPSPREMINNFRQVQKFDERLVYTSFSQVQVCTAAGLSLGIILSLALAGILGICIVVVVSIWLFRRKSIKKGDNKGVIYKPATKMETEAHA
Chain of Carbonic anhydrase 1 (P00915 whole entry): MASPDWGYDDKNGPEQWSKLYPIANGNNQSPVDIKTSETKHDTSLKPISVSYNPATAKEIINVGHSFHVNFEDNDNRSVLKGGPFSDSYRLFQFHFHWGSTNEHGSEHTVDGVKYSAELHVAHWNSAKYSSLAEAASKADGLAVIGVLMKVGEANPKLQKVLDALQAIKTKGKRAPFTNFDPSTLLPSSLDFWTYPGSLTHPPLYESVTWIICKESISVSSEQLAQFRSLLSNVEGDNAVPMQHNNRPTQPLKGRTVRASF

| SMILES | Ki [1] | Ki [2] | Ki [3] | Ki [4] | IC50 [5] | IC50 [6] | IC50 [7] | IC50 [8] | IC50 [9] | IC50 [10] | IC50 [11] | IC50 [12] | Activity [13] | Activity [14] | Activity [15] | Activity [16] | Activity [17] |
| --- | --- | --- | --- | --- | --- | --- | --- | --- | --- | --- | --- | --- | --- | --- | --- | --- | --- |
| NS(=O)(=O)c1ccc(NC(=O)OCCCCc2ccc(N(CCCl)CCCl)cc2)cc1 | 5.58 µM | 0.553 µM | 2.74 µM | 9.38 µM | 8 µM | 56 µM | 8 µM | 62 µM | – | – | – | – | – | – | – | – | – |
| NS(=O)(=O)c1ccc(CCNC(=O)CCCc2ccc(N(CCCl)CCCl)cc2)cc1 | 8.4 µM | 0.45 µM | 4.61 µM | 10.2 µM | 18 µM | 100 µM | 18 µM | 100 µM | – | – | – | – | – | – | – | – | – |
| NS(=O)(=O)c1ccc(CCNc2n[n+]([O-])c3cc4c(cc3[n+]2[O-])CCC4)cc1 | – | – | 0.307 µM | – | > 300 µM | > 300 µM | > 300 µM | > 300 µM | – | – | – | – | – | – | – | – | – |
| Cn1nnc2c(C(N)=O)ncn2c1=O [TEMOZOLOMIDE] | > 50 µM | > 50 µM | > 50 µM | > 50 µM | – | – | – | – | 775 µM | > 1000 µM | 1000 µM | > 1000 µM | Toxic | Active | Toxic | Active | – |
| O=C(O)CCCc1ccc(N(CCCl)CCCl)cc1 [CHLORAMBUCIL] | > 50 µM | > 50 µM | > 50 µM | > 50 µM | 93 µM | > 100 µM | 100 µM | > 100 µM | – | – | – | – | – | – | – | – | – |
| Cn1nnc2c(C(=O)NCc3ccc(S(N)(=O)=O)cc3)ncn2c1=O | – | – | 0.271 µM | – | – | – | – | – | > 1000 µM | > 1000 µM | > 1000 µM | > 1000 µM | – | – | – | – | – |
| NS(=O)(=O)c1ccc(CNC(=O)OCCCCc2ccc(N(CCCl)CCCl)cc2)cc1 | 6.14 µM | 0.265 µM | 4.13 µM | 9.57 µM | 86 µM | 98 µM | 52 µM | 100 µM | – | – | – | – | – | – | – | – | – |
| N=C(N)NC(=N)NCCc1ccccc1 | – | – | – | – | – | – | – | – | – | – | – | – | – | – | – | – | Active |
| Cn1nnc2c(C(=O)NCCc3ccc(S(N)(=O)=O)cc3)ncn2c1=O | – | – | 0.0371 µM | – | – | – | – | – | > 1000 µM | > 1000 µM | > 1000 µM | > 1000 µM | – | – | – | – | – |
